In the library only some 5.7% were active in any assay of this set; here they are far more common.
T cruzi repl – blocks replication of Trypanosoma cruzi | T. cruzi beta-gal in NIH3T3, luminescence, 90 h | inhibition, % (test concentration not listed) | 300,000 tested, 1.4% active | AID 1885;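 active = mean inhibition across valid replicates above about 55%, limit read from the data; inconclusive = mean below that limit but half or more replicates reach it; inactive = mean below it, under half of replicates reach it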;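 also: signal also drops with host cell toxicity which is not excluded here; 0% = plate median of DMSO wells and 100% = zero luminescence signal; higher percent means less beta-gal luminescence so fewer parasites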
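System: NIH/3T3 fibroblasts plus reporter T. cruzi. Medium: DMEM plus 2% FBS. Probe or stimulus: 5000 reporter trypomastigotes per well. Compound: single 50 nL compound addition per well in DMSO. Incubation: co-culture of at least 90 h after 3 h attachment. Detection: GalScreen β-gal luminescence, detergent lysis, 60 min. Evaluation: parasite load inhibition, %.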
CSC inhib – blocks cancer stem cells. 300,000 tested, 1.1% active. AID 2717. cancer stem cell-like cells viability, luminescence. inhibition, % at 7.5 µM; in the data active = inhibition above about 75%; inconclusive = no clear call, values can overlap the other calls; tested in HMLE shEcad cells
Beta apoptosis – beta cell apoptosis inhibition; protection from apoptosis, % (test concentration not listed); AID 435005; 300,000 tested, 0.8% active; INS-1E cytokine-induced death, ATP luminescence, 48 h; percent of positive-control rescue, neutral wells zero;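 active = Every replicate reaches about 75%, or at least half do and their mean reaches it too, limit read from the data; inconclusive = At least half of replicates reach the limit but their mean does not; inactive = Under half of replicates reach the limit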;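 also: 0% = cytokine-treated negative control wells and 100% = positive control rescue; higher means more ATP so stronger rescue from cytokine killing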
Mdm2-MdmX inh – human Mdm2/MdmX binding inhibition. 330,000 tested, 3% active. SaOS-2 split-luciferase Mdm2/MdmX complementation, luminescence. inhibition, % at 8 µM. AID 485346;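 active = inhibition of at least 50% at 8 µM in the primary screen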
Calb FLC – affects C. albicans growth with fluconazole | C. albicans CaCi-2 + fluconazole, Alamar Blue growth, 48 h | growth inhibition, % (test concentration not listed) | 300,000 tested, 0.57% active | AID 1979;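 active = growth inhibition above about 58% in most replicates, limit read from the data, passing the limit was not always enough; inconclusive = exactly half the replicates above a set limit; inactive = most replicates below a set limit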;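 also: all wells also contain fluconazole at 8 µg/ml as a sub-toxic cotreatment; 0% = median of DMSO wells and 100% = median of geldanamycin control wells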
SKKanGAS inh – SKKanGAS growth inhibition; S. pyogenes SKKanGAS, kanamycin growth, BacTiter-Glo, 6 h; inhibition, % at 7.5 µM; 300,000 tested, 1.3% active; AID 1662;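 active = mean replicate score, as percent of positive control median, at least 50; inconclusive = mean below 50 but one replicate at or above 50; inactive = mean and every replicate below 50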;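 also: strain carries kanamycin resistance gene driven by streptokinase promoter and grows in 40 µg/ml kanamycin; loss of luminescence reflects streptokinase promoter inhibition or plain growth inhibition; 0% = median of DMSO wells and 100% = positive control at its reference dose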
* = called active by the depositor; ? = inconclusive; / = not tested or not shown.

SMILES | T cruzi repl | CSC inhib | Beta apoptosis | Mdm2-MdmX inh | Calb FLC | SKKanGAS inh
O=C(Nc1nc(=S)ss1)c1ccc(Cl)cc1Cl | -16 | / | 23 | / | 12 | 52*
O=C(NC1=C(Nc2ccc(F)cc2)C(=O)c2ccccc2C1=O)c1ccc(Cl)cc1 | -4 | 31 | 87* | 6 | 0 | 51*
Cc1ccc(C(=O)/C=C/c2cc(Br)cc(Br)c2O)o1 | 1 | 94* | 3 | 24 | 55 | 66*
O=C(NNc1ccc(Cl)cc1)c1cccs1 | / | 96* | -8 | 20 | 82* | -4
Brc1cc2c(cc1CN1CCc3ccccc3C1)OCO2 | 43 | 5 | / | 4 | -23 | 11
CC1(C)CC(N2CCN(c3ccccc3)CC2)=CC(=[N+]2CCCC2)C1 | 68* | 59 | 97* | 37 | 94* | 6
CCOC(=O)c1ccccc1NC(=O)COC(=O)c1c(CC)noc1C | 3 | -2 | -2 | 16 | 9 | -4
Cc1nn(-c2ccccc2)c(C)c1C(=O)OCC(=O)N(C)c1c(N)n(Cc2ccccc2)c(=O)[nH]c1=O | -3 | / | -3 | 10 | 3 | -4
O=C(Nc1cccc(Cl)c1N1CCCC1)c1ccc([N+](=O)[O-])o1 | / | 100* | 2 | 29 | 7 | /
Cc1ccc(NC(=O)CSc2nc(-c3ccco3)cc(C(F)(F)F)n2)cc1C | -4 | / | 4 | 44 | -3 | -20
CN(C)CCNC(=O)c1ccc(Sc2ccc(Br)cc2)c([N+](=O)[O-])c1 | 77* | 67 | 1 | 25 | -1 | 4
CCc1noc(C)c1C(=O)NC1CCCc2c1cnn2-c1cc(C)cc(C)c1 (stereo unspecified) | 7 | -1 | -1 | 19 | -4 | -6
CNC(=O)c1c(NC(=O)c2ccc(N3C(=O)CCC3=O)cc2)sc2c1CCC(C)C2 (stereo unspecified) | -4 | -5 | 0 | 13 | 16 | 61*
O=S(=O)(O)c1cccc2c(N=Nc3ccc(O)c4ncccc34)cccc12 | -5 | -6 | 1 | / | 84* | 9
CC1(c2ccc(OC(F)F)cc2)NC(=O)N(CC(=O)NCCC2=CCCCC2)C1=O (stereo unspecified) | / | -10 | 1 | 19 | / | /
CC1CCCCN1C(=O)CCNC(=O)Cn1cnc2ccccc2c1=O (stereo unspecified) | -11 | -3 | -6 | -16 | 1 | 7
O=C(COC(=O)CCSc1ccc(F)cc1)NCc1ccc(F)cc1 | / | -7 | 2 | 14 | / | /
CN(C)c1nc(NCc2ccccc2)nc(SCC(=O)Nc2ccc(Cl)c(Cl)c2)n1 | 55* | -7 | 1 | 14 | -21 | 28
Nc1ccc2c(c1)C(=O)c1ccccc1-2 | 19 | -7 | 5 | 32 | 2 | -13
c1ccc2sc(N3CCOCC3)nc2c1 | -11 | -3 | -1 | -19 | 10 | 2
COc1ccccc1NC(=O)/C=C1\SCC(=O)N1C | 71* | -3 | 0 | 6 | 1 | 1
O=C(NCC1CC1)c1ccc2c(c1)S(=O)(=O)c1cc(Cl)ccc1C2=O | / | -15 | -4 | -5 | / | /
COc1ccccc1OCCCn1c(C)c(C#N)c2ccccc21 | 25 | -8 | 1 | -10 | 8 | 62*
COc1ccc(Cl)cc1NC(=O)CN(C)C(=O)CCc1nc2ccccc2c(=O)[nH]1 | / | -15 | 6 | 14 | / | /
CC(=O)OCCNc1cc(Sc2nc3ccccc3[nH]2)c2nonc2c1[N+](=O)[O-] | 56* | 41 | 1 | / | 0 | 53*
SMILES | T cruzi repl | CSC inhib | Beta apoptosis | Mdm2-MdmX inh | Calb FLC | SKKanGAS inh
CCCCc1ccc(-c2nc(N)n[nH]2)cc1 | 22 | -1 | -10 | -35 | 65 | 5
O=C(C[n+]1ccccc1)NNc1ccccc1 | 21 | 114* | -3 | 1 | 11 | 0
CCn1c(SCC(=O)Nc2ccc(OC)cc2)nc2nc3c(cc2c1=O)CCCC3 | 1 | 57 | 146* | 37 | 17 | 6
CCC(c1nnnn1CS(=O)(=O)c1ccc(C)cc1)N1CCN(c2nc3ccccc3s2)CC1 (stereo unspecified) | 75* | 4 | 25 | 36 | 3 | 5
CCOC(=O)C1=C(C)Nc2nnnn2C1c1ccccc1Cl (stereo unspecified) | / | -10 | 1 | -15 | / | /
O=c1c2ccc([N+](=O)[O-])cc2ncn1CCOc1cccc(Br)c1 | 67* | -11 | 0 | 13 | -9 | 2
CC(=O)NC(c1ccc(F)cc1)c1cccnc1 (stereo unspecified) | -10 | -7 | 2 | -10 | ? | -6
Cc1nn(C)cc1S(=O)(=O)N1CCN(c2cccc(Cl)c2)CC1 | -6 | 0 | -19 | 6 | 9 | 2
Cc1ccc(C(=O)Nc2nnc(S(=O)(=O)N3CCN(c4ccc(F)cc4)CC3)s2)cc1 | -3 | -7 | 11 | 28 | 3 | 54*
CCn1c(C)c(C)c2cc(C(=O)Nc3cccc(Cl)c3)ccc21 | 44 | 81* | 4 | 14 | 10 | 7
Cc1sc(NC(=O)Nc2ccccc2)c(C(N)=O)c1C | -9 | 0 | -9 | -41 | 4 | 5
CCCc1nnc(NC(=O)c2nc(S(=O)(=O)Cc3ccc(C)cc3)ncc2Cl)s1 | -4 | 108* | -18 | 35 | -4 | 2
COC(CN(C)C(=O)c1ccc2c(c1)NC(=O)c1ccccc1S2)OC | -4 | -5 | -5 | -16 | 120* | 4
O=C(C1=C[C@@H](c2ccc(C(F)(F)F)cc2)C[C@@H](OCCCCO)O1)N1CCN(Cc2ccccc2)CC1 | 18 | -7 | 116* | 8 | -1 | 1
Cc1onc(-c2ccccc2)c1C(=O)O/N=C(\N)c1ccc([N+](=O)[O-])o1 | 45 | 17 | 3 | 42 | 2 | 7
Cc1ccc(-c2ccc(/C=N/NC(N)=S)o2)cc1 | 13 | 25 | -7 | -4 | -3 | -15
COc1ccc(-n2cc(CN(C)CCO)c(-c3cccc(F)c3)n2)cc1 | 16 | -7 | -14 | 9 | -9 | 0
COc1ccccc1N1CC(C(=O)OCC(=O)Nc2c(C)cccc2C)CC1=O (stereo unspecified) | -10 | -12 | 1 | 4 | 14 | 7
O=C(NCCc1ccccc1)c1cc(-c2ccccc2)c(N2CCOCC2)s1 | 35 | 81* | 5 | 0 | -6 | 6
COc1ccc(-c2nnc(Nc3nc4c(OC)cccc4s3)o2)cc1 | -6 | 81* | 3 | / | -6 | 73*
O=C(NCCO)/C(=C\c1ccc([N+](=O)[O-])o1)NC(=O)c1ccccc1 | 37 | 12 | / | 38 | 43 | 0
CC(C)Cc1nnc(NC(=O)C2CSC3(C)CCC(=O)N23)s1 (stereo unspecified) | 0 | -17 | -10 | 36 | -7 | 0
